Key:
Rattus norvegicus [1] = assay: Toxicity in Albino rat assessed as gastric-ulcerogenic effect at 30 uM/kg, po twice daily for 3 days; assay type: organism-based; conditions: in vivo, 72 h, 30 µM/kg per day
Outline: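 Male albino rats (100–120 g), six per group, fasted 12 h with water ad libitum. Compounds given orally in two equal doses at 0 and 12 h for three successive days, 30 µM/kg per day; controls received 1% gum acacia orally. Rats killed with diethyl ether 6 h after the last dose and stomachs removed. Lesion severity scored on an arbitrary scale as ulcer index; % ulceration = ulcer-bearing animals/total × 100.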

Rattus norvegicus [2] = assay: Antiinflammatory activity against carrageenan-induced paw edema in sc dosed Albino rat assessed as inhibition of paw edema volume measured 4 hrs after carrageenan challenge; assay type: functional
Outline: (§1)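 Rats randomized into groups of six. Edema induced by subplantar injection of 50 µL 2% carrageenan in 0.9% saline. Compounds in DMSO given sc at 5, 10, 15, 20 and 25 µmol/kg, 1 h before carrageenan; controls got DMSO. Paw volume read by water plethysmometer immediately and 4 h after carrageenan. Protection = (Vc − Vd)/Vc × 100. ED50 taken from dose-response curves at 4 h. Means ± SEM.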

Rattus norvegicus [3] = assay: Antiinflammatory activity in sc dosed Albino rat assessed as protection against carrageenan-induced paw edema measured 4 hrs after carrageenan challenge relative to indomethacin; assay type: functional
Rattus norvegicus [4] = assay: Antiinflammatory activity in sc dosed Albino rat assessed as protection against carrageenan-induced paw edema measured 4 hrs after carrageenan challenge; assay type: functional; outline: as §1

CN1N=C(/C=C/c2ccc3c(c2)OCO3)CCC1=O
Activity (Rattus norvegicus [1]): 10%
ED50 (Rattus norvegicus [2]): 34.3 µmol/kg

O=C1CCC(/C=C/c2ccc3c(c2)OCCO3)=NN1
Activity (Rattus norvegicus [1]): 0%
ED50 (Rattus norvegicus [2]): 27 µmol/kg

O=C1CCC(/C=C/c2ccc(-c3ccccc3)cc2)=NN1c1ccccc1
Activity (Rattus norvegicus [1]): 10%
ED50 (Rattus norvegicus [2]): 38.6 µmol/kg

O=C1CCC(CCc2ccc3c(c2)OCCO3)=NN1
Activity (Rattus norvegicus [1]): 0%
Activity (Rattus norvegicus [3]): 82.28
Activity (Rattus norvegicus [4]): 61.22%
ED50 (Rattus norvegicus [2]): 17 µmol/kg

O=C1CCC(/C=C/c2ccc(-c3ccccc3)cc2)=NN1
Activity (Rattus norvegicus [1]): 10%
ED50 (Rattus norvegicus [2]): 24.6 µmol/kg

O=C1CCC(/C=C/c2ccc(Oc3ccccc3)cc2)=NN1
Activity (Rattus norvegicus [1]): 0%
ED50 (Rattus norvegicus [2]): 28.8 µmol/kg

CN1N=C(/C=C/c2ccc(-c3ccccc3)cc2)CCC1=O
Activity (Rattus norvegicus [1]): 20%
ED50 (Rattus norvegicus [2]): 32.4 µmol/kg

CN1N=C(CCc2ccc(-c3ccccc3)cc2)CCC1=O
Activity (Rattus norvegicus [1]): 0%
ED50 (Rattus norvegicus [2]): 22.3 µmol/kg

O=C1CCC(CCc2ccc(-c3ccccc3)cc2)=NN1
Activity (Rattus norvegicus [1]): 10%
Activity (Rattus norvegicus [3]): 78.17
Activity (Rattus norvegicus [4]): 58.16%
ED50 (Rattus norvegicus [2]): 18.7 µmol/kg

Cc1ccc(-c2cc(C(F)(F)F)nn2-c2ccc(S(N)(=O)=O)cc2)cc1 [CELECOXIB]
Activity (Rattus norvegicus [1]): 0%
Activity (Rattus norvegicus [3]): 104.23
Activity (Rattus norvegicus [4]): 77.5%
ED50 (Rattus norvegicus [2]): 16.7 µmol/kg

COc1ccc2c(c1)c(CC(=O)O)c(C)n2C(=O)c1ccc(Cl)cc1 [INDOMETHACIN]
Activity (Rattus norvegicus [1]): 100%
Activity (Rattus norvegicus [4]): 74.4%
ED50 (Rattus norvegicus [2]): 9.7 µmol/kg
